Assay results published in ChEMBL document CHEMBL1914326, “Synthesis and anticonvulsant properties of new acetamide derivatives of phthalimide, and its saturated cyclohexane and norbornene analogs” (Eur J Med Chem, 2011).
Active and inactive are the calls of the source. The calls are words filed in the database; no cut-off is given here.

Legend:
Mus musculus [1] = test: Anticonvulsant activity in CF1 albino mouse assessed as protection against subcutaneous pentylenetetrazole-induced seizures at 300 mg/kg, ip after 4 hrs; format: functional, organism-based; design: dose 300 mg/kg
How it was run: (§1)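 Male CF-1 mice in groups of eight were dosed i.p. at 30, 100 or 300 mg/kg in 0.5% methylcellulose/water. At 0.5 and 4 h, pentylenetetrazole 85 mg/kg (CD97 dose) was given s.c. This dose produces clonic seizures lasting at least 5 s. The minimum protective dose was recorded, with a top dose of 300 mg/kg.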

Mus musculus [2] = test: Neurotoxicity in CF1 albino mouse assessed as motor impairment at 300 mg/kg, ip after 4 hrs by rotarod test; format: toxicity, organism-based; design: dose 300 mg/kg, route intraperitoneal; details: in vivo
How it was run: (§2)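 Acute neurotoxicity was scored on the minimal motor impairment rotorod test in male CF-1 mice. Animals in groups of eight were dosed i.p. at 30, 100 or 300 mg/kg in 0.5% methylcellulose/water and examined at 0.5 and 4 h. Untreated controls keep their balance on the rod for a prolonged time. The minimum dose causing impairment was recorded.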

Mus musculus [3] = test: Anticonvulsant activity in CF1 albino mouse assessed as protection against maximal electroshock at 300 mg/kg, ip after 0.5 hrs; format: functional, organism-based; design: dose 300 mg/kg
How it was run: (§3)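 Male albino CF-1 mice in groups of eight received i.p. doses of 30, 100 and 300 mg/kg, suspended in 0.5% methylcellulose/water. Maximal electroshock seizures were tested at 0.5 and 4 h, with one additional 0.25 h reading at 100 mg/kg. The minimum dose giving protection was recorded. A dash means no activity at 300 mg/kg.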

Mus musculus [4] = test: Neurotoxicity in ip dosed CF1 albino mouse assessed as minimum dose required to cause tremors after 0.5 hrs by rotarod test; format: toxicity, organism-based; details: in vivo
Mus musculus [5] = test: Anticonvulsant activity in CF1 albino mouse assessed as protection against maximal electroshock at 300 mg/kg, ip after 4 hrs; format: functional, organism-based; design: dose 300 mg/kg; how it was run: as §3
Mus musculus [6] = test: Anticonvulsant activity in CF1 albino mouse assessed as protection against subcutaneous pentylenetetrazole-induced seizures at 300 mg/kg, ip after 0.5 hrs; format: functional, organism-based; design: dose 300 mg/kg; how it was run: as §1
Rattus norvegicus [7] = test: Neurotoxicity in Sprague-Dawley albino rat assessed as motor impairment at 30 mg/kg, po by rotarod test; format: toxicity, organism-based; design: dose 30 mg/kg, route oral; details: in vivo
How it was run: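 Male Sprague-Dawley rats in groups of four were given 30 mg/kg orally in 0.5% methylcellulose/water. Motor impairment was then assessed on the standardized minimal motor impairment rotorod test.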

Rattus norvegicus [8] = test: Anticonvulsant activity in Sprague-Dawley albino rat assessed as protection against maximal electroshock at 30 mg/kg, po after 0.25 hrs; format: functional
How it was run: (§4)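 Male Sprague-Dawley rats in groups of four received 30 mg/kg p.o. as a suspension in 0.5% methylcellulose/water. Maximal electroshock seizure protection was scored at 0.25, 0.5, 1, 2 and 4 h and reported as rats protected/rats tested.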

Mus musculus [9] = test: Anticonvulsant activity in ip dosed CF1 albino mouse assessed as protection against maximal electroshock after 4 hrs; format: functional; details: read-out: MED; how it was run: as §3
Rattus norvegicus [10] = test: Anticonvulsant activity in Sprague-Dawley albino rat assessed as protection against maximal electroshock at 30 mg/kg, po after 2 hrs; format: functional; how it was run: as §4
Rattus norvegicus [11] = test: Anticonvulsant activity in Sprague-Dawley albino rat assessed as protection against maximal electroshock at 30 mg/kg, po after 1 hr; format: functional; how it was run: as §4
Rattus norvegicus [12] = test: Anticonvulsant activity in Sprague-Dawley albino rat assessed as protection against maximal electroshock at 30 mg/kg, po after 4 hrs; format: functional; how it was run: as §4
Mus musculus [13] = test: Anticonvulsant activity in CF1 albino mouse assessed as protection against maximal electroshock at 100 mg/kg, ip after 0.25 hrs; format: functional, organism-based; design: dose 100 mg/kg; how it was run: as §3
Rattus norvegicus [14] = test: Anticonvulsant activity in Sprague-Dawley albino rat assessed as protection against maximal electroshock at 30 mg/kg, po after 0.5 hrs; format: functional; how it was run: as §4
Mus musculus [15] = test: Neurotoxicity in CF1 albino mouse assessed as motor impairment at 300 mg/kg, ip after 0.5 hrs by rotarod test; format: toxicity, organism-based; design: dose 300 mg/kg, route intraperitoneal; details: in vivo; how it was run: as §2
Mus musculus [16] = test: Anticonvulsant activity in ip dosed CF1 albino mouse assessed as protection against maximal electroshock after 0.5 hrs; format: functional; details: read-out: MED; how it was run: as §3
Mus musculus [17] = test: Neurotoxicity in CF1 albino mouse assessed as unable to grasp rotarod at 300 mg/kg, ip after 0.5 hrs by rotarod test; format: toxicity, organism-based; design: dose 300 mg/kg, route intraperitoneal; details: in vivo; how it was run: as §2
Mus musculus [18] = test: Neurotoxicity in CF1 albino mouse assessed as unable to grasp rotarod at 300 mg/kg, ip after 4 hrs by rotarod test; format: toxicity, organism-based; design: dose 300 mg/kg, route intraperitoneal; details: in vivo; how it was run: as §2

| SMILES | Activity (Mus musculus [1]) | Activity (Mus musculus [2]) | Activity (Mus musculus [3]) | Activity (Mus musculus [4]) | Activity (Mus musculus [5]) | Activity (Mus musculus [6]) | Activity (Rattus norvegicus [7]) | Activity (Rattus norvegicus [8]) [%] | minimal effective dose (Mus musculus [9]) [mg/kg] | Activity (Rattus norvegicus [10]) [%] | Activity (Rattus norvegicus [11]) [%] | Activity (Rattus norvegicus [12]) [%] | Activity (Mus musculus [13]) | Activity (Rattus norvegicus [14]) [%] | Activity (Mus musculus [15]) | minimal effective dose (Mus musculus [16]) [mg/kg] | Activity (Mus musculus [17]) | Activity (Mus musculus [18]) |
| --- | --- | --- | --- | --- | --- | --- | --- | --- | --- | --- | --- | --- | --- | --- | --- | --- | --- | --- |
| O=C(CN1C(=O)C2CCCCC2C1=O)N1CCN(c2cccc(Cl)c2Cl)CC1 (stereo not given) | inactive | Non-toxic | inactive | Toxic | inactive | inactive | – | – | – | – | – | – | – | – | – | – | – | – |
| O=C(CN1C(=O)C2CCCCC2C1=O)N1CCN(c2ccc(F)cc2)CC1 (stereo not given) | inactive | Non-toxic | – | – | – | inactive | Non-toxic | 0 | 300 | 0 | 25 | 0 | Active | 50 | Non-toxic | 300 | – | – |
| O=C(CN1C(=O)c2ccccc2C1=O)N1CCOCC1 | inactive | – | – | – | – | inactive | – | – | 100 | – | – | – | – | – | – | 100 | Toxic | Toxic |
